Results from article PMC7719388 (Clinical and Translational Science, 2020).
“Also recorded” adds a separate entry of the source. Read-outs that look alike come from different tables or passages of the source.

Assays:
[1] = cited from earlier work
healthy male subjects [2] = test: First-in-human single ascending dose study: safety and tolerability; type: in vivo
Outline: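 Six cohorts were randomized 6 active vs 2 placebo (5 vs 2 in cohort 1), with two sentinel subjects dosed 48 h ahead. Dosing was a 30-min IV infusion. Cohorts 1–3 used sterile water diluent and an 18G cannula. Cohorts 4–6 used 5% glucose at 1 mg/mL, a 16G cannula in the largest antecubital vein and a 5 mL 5% glucose flush. Monitoring covered AEs, physical examinations, vital signs, 24-h Holter and laboratory tests; discharge was at 7 days.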

[3] = Pharmacokinetics after 30-minute intravenous infusion; type: in vivo, human
Outline: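 Healthy men received a 30-min IV infusion of test compound. Serum levels were measured by validated LC‑MS/MS (lower limit of quantification 5 ng/mL), with samples taken after each ECG extraction. Noncompartmental analysis was done per dose level. Values below the limit were set to zero before Tmax and treated as missing after Tmax.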

healthy male subjects [4] = test: 24-hour Holter ECG: QTcF, QT subintervals and concentration-effect analysis; type: in vivo, human; details: for ΔΔ Tp‐Tend / ΔΔJp‐Tpc / ΔΔQRS / ΔΔQTcF: model prediction at geometric mean Cmax
Outline: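 Healthy men aged 18–45 received a 30-min IV infusion of test compound or 0.9% NaCl placebo, randomized and double-blind. 12-lead Holter recording ran for 24 h from just before dosing. At set times subjects lay supine for at least 8 min, and triplicate ECGs were extracted from the last 3 min. A blinded operator used global median beat analysis. QT was Fridericia-corrected and split into QRS, Jp‑Tpc and Tp‑Tend. Placebo-corrected change from baseline was modelled linearly against concentration, with subject as a random effect, and predicted at geometric mean Cmax per dose.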

healthy male subjects [5] = test: Tremorography; type: in vivo, human; details: all dose levels
Outline: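 A three-axis accelerometer was taped to the dorsal mid third ray of the right hand. Subjects sat semirecumbent with the arm extended horizontally, hand dorsum up, at predefined pre- and post-dose times. Each axis was bandpass filtered at 1–20 Hz (zero-phase third-order Butterworth). Power spectral densities were combined by L1-norm, and the read-outs were peak frequency and its amplitude.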

KCa2 channel [6] = test: In vitro inhibition of KCa2 channels; type: biochemical; details: equivalent of 0.77 µM
KCa2 channel [7] = details: cited from earlier work
[8] = system: Kv11.1 (human ether‐à‐go‐go‐related gene) channel; details: read-out: IC50 for the Kv11.1 channel; in vitro; ref unpublished data; cited from earlier work
[9] = in man, assumed; cited from earlier work
minipigs = details: high dose levels (equivalent to 27.3 mg/kg in man); cited from earlier work
conscious pigs = details: ref unpublished data; cited from earlier work
[10] = in vitro, 30 µM (estimated concentration: 12,000 ng/mL); preclinical; cited from earlier work
[11] = 2 mg/kg, mean volume 15.0 mL, 6 subjects
[12] = 2 mg/kg, mean volume 33.3 mL, 6 subjects
[13] = 1.5 and 2 mg/kg, 3+3 subjects, changed formulation
[14] = 3 and 4 mg/kg, 3+3 subjects, changed formulation
[15] = 5 and 6 mg/kg, 3+3 subjects, changed formulation

Compound: CN(CCOc1ccc(NS(C)(=O)=O)cc1)CCc1ccc(NS(C)(=O)=O)cc1 [Dofetilide, dofetilide]
- effect on Jp‐Tpc interval per concentration [1]: 14.1 ms per ng/mL
- effect on Tp‐Tend interval per concentration [1]: 14.5 ms per ng/mL

Compound: CN(CC#N)C(=O)C[C@H](Nc1nc2ccccc2[nH]1)c1cccc(C(F)(F)F)c1 [AP30663]
- Number of AEs (healthy male subjects [2]; 1 mg/kg, 5 subjects): 1
- Number of infusion site AEs (healthy male subjects [2]; 1 mg/kg, 5 subjects): 1
- Severity of AEs (healthy male subjects [2]; 1 mg/kg, 5 subjects): Mild
- Number of subjects with AEs (healthy male subjects [2]; 1 mg/kg, 5 subjects, AEs considered related): 1 (20%)
- Median duration of AEs (healthy male subjects [2]; 1 mg/kg, 5 subjects, subject lost to follow-up, AE ongoing at day 7): >7 days ^a
- Median duration of AEs (healthy male subjects [2]; [11]): 0.521 days
- Number of AEs (healthy male subjects [2]; [11]): 4
- Number of infusion site AEs (healthy male subjects [2]; [11]): 4
- Number of subjects with AEs (healthy male subjects [2]; [11]): 4 (67%)
- Severity of AEs (healthy male subjects [2]; [11]): Mild
- Median duration of AEs (healthy male subjects [2]; [12]): 32 days
- Number of AEs (healthy male subjects [2]; [12]): 10
- Number of infusion site AEs (healthy male subjects [2]; [12]): 10
- Number of subjects with AEs (healthy male subjects [2]; [12]): 5 (83%)
- Severity of AEs (healthy male subjects [2]; [12]): Mild
- Median duration of AEs (healthy male subjects [2]; [13]): 1.08 days
- Number of AEs (healthy male subjects [2]; [13]): 3
- Number of infusion site AEs (healthy male subjects [2]; [13]): 3
- Number of subjects with AEs (healthy male subjects [2]; [13]): 1 (33%)
- Severity of AEs (healthy male subjects [2]; [13]): Mild
- duration of hardening of the vein upon palpation until resolved (healthy male subjects [2]; 2 subjects in cohort 3): ~4 months
- Median duration of AEs (healthy male subjects [2]; [14]): 13 days
- Number of AEs (healthy male subjects [2]; [14]): 2
- Number of infusion site AEs (healthy male subjects [2]; [14]): 2
- Number of subjects with AEs (healthy male subjects [2]; [14]): 1 (33%)
- Severity of AEs (healthy male subjects [2]; [14]): Mild
- Median duration of AEs (healthy male subjects [2]; [15]): 22 days
- Number of AEs (healthy male subjects [2]; [15]): 2
- Number of infusion site AEs (healthy male subjects [2]; [15]): 2
- Number of subjects with AEs (healthy male subjects [2]; [15]): 1 (33%)
- Severity of AEs (healthy male subjects [2]; [15]): Mild
- central nervous system symptoms or signs (healthy male subjects [2]; all dose levels): no symptoms or signs of engagement of the central nervous system
- serious AEs (healthy male subjects [2]; all dose levels): No serious AEs
- number of AEs related to the administration site (healthy male subjects [2]; cohorts 1–3): 15
- subjects with AEs related to the administration site (healthy male subjects [2]; cohorts 1–3, 10 of 17 subjects): 59%
- subjects with AEs related to the administration site (healthy male subjects [2]; cohorts 4–6, 9 of 18 subjects): 50%
- number of AEs related to the administration site (healthy male subjects [2]; cohorts 4–6, changed administration procedure): 15
- overall safety and tolerability (healthy male subjects [2]; doses up to 6 mg/kg): safe and systemically well‐tolerated; also recorded: safe and well‐tolerated systemically
- time to full recovery of infusion site AEs (healthy male subjects [2]; in vivo): up to 110 days
- related AEs that were related to the infusion site (healthy male subjects [2]; mild, temporary): 33 of 34
- number of AEs considered related to AP30663 administration (healthy male subjects [2]; of 73 AEs in 30 of 47 subjects): 34
- Geometric mean Cmax of AP30663 ([3]; 1 mg/kg, 5 mg/mL): 3398 ng/mL
- Geometric mean Cmax of AP30663 ([3]; 1.5 mg/kg, 1 mg/mL): 4428 ng/mL
- Geometric mean Cmax of AP30663 ([3]; 2 mg/kg, 1 mg/mL): 4644 ng/mL
- Geometric mean Cmax of AP30663 ([3]; 2 mg/kg, 5 mg/mL): 6609 ng/mL
- Geometric mean Cmax of AP30663 ([3]; 2 mg/kg, 10 mg/mL): 7154 ng/mL
- Geometric mean Cmax of AP30663 ([3]; 3 mg/kg, 1 mg/mL): 7950 ng/mL
- Geometric mean Cmax of AP30663 ([3]; 4 mg/kg, 1 mg/mL): 7994 ng/mL
- Geometric mean Cmax of AP30663 ([3]; 5 mg/kg, 1 mg/mL): 7941 ng/mL
- observed maximum total plasma concentration ([3]; 6 mg/kg dose level): around 25.5 µM
- Geometric mean Cmax of AP30663 ([3]; 6 mg/kg, 1 mg/mL): 10245 ng/mL
- dose proportionality of Cmax ([3]; 1-6 mg/kg): less than dose proportional increase
- median Tmax ([3]; 30‐minute linear infusion): 30 min
- Volume of distribution ([3]; highest dose levels): 98.4 L
- clearance ([3]; lower dose levels): 11.5 L/h
- Volume of distribution ([3]; lowest dose): 65.8 L
- mean clearance ([3]; overall): 12.5 ± 3.2 L/h
- clearance ([3]; three highest dose levels): 15.9 L/h
- dose normalized Cmax and area under the curve (AUC) ([3]; with increasing doses): decreased with increasing doses
- ΔΔ Tp‐Tend (healthy male subjects [4]; 1 mg/kg, 5 mg/mL): 1.9 ± 1.3 ms
- ΔΔJp‐Tpc (healthy male subjects [4]; 1 mg/kg, 5 mg/mL): 6.2 ± 3.0 ms
- ΔΔQRS (healthy male subjects [4]; 1 mg/kg, 5 mg/mL): 1.0 ± 1.0 ms
- ΔΔQTcF (healthy male subjects [4]; 1 mg/kg, 5 mg/mL, mean ± SD): 10.5 ± 3.3 ms
- ΔΔ Tp‐Tend (healthy male subjects [4]; 1.5 mg/kg, 1 mg/mL): 2.6 ± 1.4 ms
- ΔΔJp‐Tpc (healthy male subjects [4]; 1.5 mg/kg, 1 mg/mL): 7.0 ± 3.0 ms
- ΔΔQRS (healthy male subjects [4]; 1.5 mg/kg, 1 mg/mL): 0.9 ± 1.0 ms
- ΔΔQTcF (healthy male subjects [4]; 1.5 mg/kg, 1 mg/mL): 11.8 ± 3.4 ms
- ΔΔ Tp‐Tend (healthy male subjects [4]; 2 mg/kg, 1 mg/mL): 2.8 ± 1.4 ms
- ΔΔJp‐Tpc (healthy male subjects [4]; 2 mg/kg, 1 mg/mL): 7.2 ± 3.0 ms
- ΔΔQRS (healthy male subjects [4]; 2 mg/kg, 1 mg/mL): 0.9 ± 1.9 ms
- ΔΔQTcF (healthy male subjects [4]; 2 mg/kg, 1 mg/mL): 12.0 ± 3.5 ms
- ΔΔ Tp‐Tend (healthy male subjects [4]; 2 mg/kg, 5 mg/mL): 4.1 ± 1.7 ms
- ΔΔJp‐Tpc (healthy male subjects [4]; 2 mg/kg, 5 mg/mL): 8.8 ± 3.3 ms
- ΔΔQRS (healthy male subjects [4]; 2 mg/kg, 5 mg/mL): 0.6 ± 1.1 ms
- ΔΔQTcF (healthy male subjects [4]; 2 mg/kg, 5 mg/mL): 14.4 ± 3.9 ms
- ΔΔ Tp‐Tend (healthy male subjects [4]; 2 mg/kg, 10 mg/mL): 4.5 ± 1.8 ms
- ΔΔJp‐Tpc (healthy male subjects [4]; 2 mg/kg, 10 mg/mL): 9.2 ± 3.3 ms
- ΔΔQRS (healthy male subjects [4]; 2 mg/kg, 10 mg/mL): 0.5 ± 1.1 ms
- ΔΔQTcF (healthy male subjects [4]; 2 mg/kg, 10 mg/mL): 15.1 ± 4.1 ms
- ΔΔ Tp‐Tend (healthy male subjects [4]; 3 mg/kg, 1 mg/mL): 5.0 ± 1.9 ms
- ΔΔJp‐Tpc (healthy male subjects [4]; 3 mg/kg, 1 mg/mL): 9.8 ± 3.5 ms
- ΔΔQRS (healthy male subjects [4]; 3 mg/kg, 1 mg/mL): 0.4 ± 1.2 ms
- ΔΔQTcF (healthy male subjects [4]; 3 mg/kg, 1 mg/mL): 16.0 ± 4.3 ms
- ΔΔ Tp‐Tend (healthy male subjects [4]; 4 mg/kg, 1 mg/mL): 5.0 ± 1.9 ms
- ΔΔJp‐Tpc (healthy male subjects [4]; 4 mg/kg, 1 mg/mL): 9.9 ± 3.5 ms
- ΔΔQRS (healthy male subjects [4]; 4 mg/kg, 1 mg/mL): 0.4 ± 1.2 ms
- ΔΔQTcF (healthy male subjects [4]; 4 mg/kg, 1 mg/mL): 16.1 ± 4.3 ms
- ΔΔ Tp‐Tend (healthy male subjects [4]; 5 mg/kg, 1 mg/mL): 5.0 ± 1.9 ms
- ΔΔJp‐Tpc (healthy male subjects [4]; 5 mg/kg, 1 mg/mL): 9.8 ± 3.5 ms
- ΔΔQRS (healthy male subjects [4]; 5 mg/kg, 1 mg/mL): 0.4 ± 1.2 ms
- ΔΔQTcF (healthy male subjects [4]; 5 mg/kg, 1 mg/mL): 16.0 ± 4.3 ms
- ΔΔ Tp‐Tend (healthy male subjects [4]; 6 mg/kg, 1 mg/mL): 6.5 ± 2.3 ms
- ΔΔJp‐Tpc (healthy male subjects [4]; 6 mg/kg, 1 mg/mL): 11.7 ± 3.9 ms
- ΔΔQRS (healthy male subjects [4]; 6 mg/kg, 1 mg/mL): 0.1 ± 1.4 ms
- effect on PR interval (healthy male subjects [4]; all dose levels): no effect
- effect on P‐wave duration (healthy male subjects [4]; all dose levels): no effect
- effect on QRS duration (healthy male subjects [4]; all dose levels): no effect
- effect on QTcF interval and QT subintervals (healthy male subjects [4]; all dose levels): dose‐dependent transient effect
- effect on RR interval (healthy male subjects [4]; all dose levels): no effect
- subjects with QTcF interval exceeding 450 ms (healthy male subjects [4]; any dose level): no subject
- subjects with QTcF interval prolongation of > 60 ms (healthy male subjects [4]; any dose level): no subject
- slope of concentration-effect on Tp‐Tend interval (± standard error) (healthy male subjects [4]; prespecified linear model, P = 0.001): 0.670 ± 0.221 ms/(ug/mL)
- slope of concentration-effect on QTcF interval (± standard error) (healthy male subjects [4]; prespecified linear model, P = 0.003): 1.201 ± 0.431 ms/(ug/mL)
- slope of concentration-effect on Jp‐Tpc interval (± standard error) (healthy male subjects [4]; prespecified linear model, P = 0.007): 0.799 ± 0.327 ms/(ug/mL)
- slope of concentration-effect on QRS duration (± standard error) (healthy male subjects [4]; prespecified linear model, P = 0.870): −0.145 ± 0.129 ms/(ug/mL)
- tremorography mean amplitude (healthy male subjects [5]): 0.2 mG^2•Hz^‐1
- tremorography recordings (healthy male subjects [5]): normal and unchanged
- IC50 for the KCa2 channel, equivalent concentration (KCa2 channel [6]): ~ 300 ng/mL
- inhibition of KCa2 channel subclasses (KCa2 channel [7]): inhibits all three subclasses of KCa2 channels
- IC50 (KCa2 channel [7]; read-out: IC50 for the KCa2 channel, preclinical, no reference given): 770 nM
- IC50 (KCa2 channel [7]; read-out: IC50 for the KCa2 channels, in vitro, ref unpublished data): ~1000 nM
- IC50 [8]: 4000 nM
- free fraction [9]: 6.4%
- tremor (minipigs): induced tremor
- atrial refractoriness (conscious pigs): selectively increase atrial refractoriness; also recorded: increased atrial refractoriness
- conversion of vernakalant‐resistant AF (conscious pigs): converted vernakalant‐resistant AF
- effect on ventricular repolarization (conscious pigs): little or no effect
- reinduction of AF (conscious pigs): prevented its reinduction
- effect on the ventricular interval [10]: no effect
